Compound activity: PubChem, The Scripps Research Institute Molecular Screening Center
NR2E3 ag-1: NR2E3 (human) agonism; GST-NR2E3/biotin-RetCOR TR-FRET, 1536-well; 0.12% of 320,000 active; AID 2300; inhibition of corepressor binding, % at 4.78 µM; Q9Y5X4;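 active means percent inhibition above the cutoff of mean plus 3 SD of all tested compounds, set per screening campaign, cut at about 20% in these data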
Target sequence (Q9Y5X4 whole entry, looked up): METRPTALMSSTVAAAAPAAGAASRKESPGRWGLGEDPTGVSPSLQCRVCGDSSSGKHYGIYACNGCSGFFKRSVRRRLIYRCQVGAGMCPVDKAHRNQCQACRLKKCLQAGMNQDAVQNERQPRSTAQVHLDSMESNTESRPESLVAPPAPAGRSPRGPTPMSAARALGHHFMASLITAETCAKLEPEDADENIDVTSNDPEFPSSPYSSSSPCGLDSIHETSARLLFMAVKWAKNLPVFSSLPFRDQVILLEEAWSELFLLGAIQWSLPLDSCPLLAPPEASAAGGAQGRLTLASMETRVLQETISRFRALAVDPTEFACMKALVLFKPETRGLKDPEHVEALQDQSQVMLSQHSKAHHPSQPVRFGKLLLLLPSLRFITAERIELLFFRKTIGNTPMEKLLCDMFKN
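Test system: GST-NR2E3 and biotin-RetCOR proteins | Quantity: 1.35 nM GST-tagged NR2E3 final | Medium: Tris pH 7.5 | Also added: 7 nM biotin-RetCOR | Dosing: Compound at 4.8 µM, single dose | Timing: 5 h at 4 °C | Detection: Time-resolved FRET | Read-out basis: Percent inhibition | Benchmarks: Biotin wells as high control, 0.6% DMSO wells as low control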
PP1 inh: counter-screen for PP5 inhibitors: inhibitors of human PP1-alpha | P62136 | purified PP1alpha, OMFP fluorescence | inhibition, % at 6.7 µM | 0.9% of 320,000 active | AID 2235;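 active means inhibition above the mean inhibition of all tested compounds plus 3 SD, computed separately for each screening campaign, cut at about 15% in these data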
PP5 inh: blocks human protein phosphatase 5 activity; P53041; purified PP5c, OMFP substrate fluorescence; inhibition, % at 6.7 µM; 0.18% of 320,000 active; AID 1987;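 active means inhibition above the campaign's mean inhibition across all tested compounds plus 3 SD, cut at about 9.5% in these data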
NR2E3 ag-2: activates human NR2E3 receptor; Q9Y5X4; CHO-S Gal4-NCOR/VP16-NR2E3 two-hybrid, luciferase; inhibition of corepressor binding, % at 3.98 µM; 0.35% of 360,000 active;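 active means inhibition above the mean of all tested compounds plus 3 SD, cut at about 70% in these data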;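 further: higher means lower luciferase signal from less NR2E3 corepressor binding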
A number is an active result; i = inactive; nt = no result given; ! = not confirmed by another sample. Only some compounds are listed: those with a hit (about 1.3% of all), similar ones and a draw of the others.

SMILES	NR2E3 ag-1	PP1 inh	PP5 inh	NR2E3 ag-2
COc1ccc(N2CCN(CCC(=O)c3ccc4ccccc4c3)CC2)cc1	i	i	i	i
COc1ccc(Cl)cc1-n1c(=S)sc2c(=O)[nH]c(SCC(=O)C(C)(C)C)nc21	i	16.8	i	i
O=S(=O)(Nc1cccnc1)c1ccc(C2CCCCC2)cc1	i	i	i	91.7
O=C1/C(=C/c2ccc(N3CCCC3)cc2)NC(=S)N1C1CC1	i	i	i	i
CC(=O)c1ccc(Nc2nc(C(N)COCc3ccccc3)cs2)cc1 (centres undefined)	nt	nt	nt	i
Cc1cccc(NC(=O)CN2C(=O)S/C(=C\c3cc(C)n(C)c3C)C2=O)c1	i	16.3	i	i
NNC(=O)c1[nH]c2ccc(Br)cc2c1-c1ccccc1	i	i	i	i
CC(C)(C)OC(=O)NCCCC[C@H](NC(=O)c1[nH]cnc1C(=O)Nc1ccc(CNC(=O)OC(C)(C)C)cc1)C(=O)OC(C)(C)C	i	17.0	i	nt
COc1ccc(-n2c(SCC(=O)C(C)(C)C)nc3c(sc(=S)n3-c3ccccc3)c2=O)c(OC)c1	i	15.6	i	i
Cc1nn(-c2ccccc2)c(Cl)c1/C=C1\SC(=S)N(CCCCCC(=O)O)C1=O	i	16.4	i	i
Cc1cccc(N2CCN(S(=O)(=O)c3ccc4[nH]c(=O)ccc4c3)CC2)c1C	i	16.2	i	i
CCOC(=O)C1CCCN(C(=O)c2ccc3c(c2)C(C)(C)CCC3(C)C)CC1 (centres undefined)	nt	nt	nt	i
NC(=O)C1(N2CCCCC2)CCN(C(=O)c2cc(COc3c(F)cccc3F)on2)CC1	nt	nt	nt	i
O=C(Nc1ccc2c(c1)OCCO2)C(c1ccnc2ccccc12)N1CCN(c2ccc(F)cc2)CC1 (centres undefined)	nt	nt	nt	i
CCN(CC)CCOc1ccc(-c2c(C)c3c(ccc4ccccc43)oc2=O)cc1	nt	nt	nt	i
CCCCNC(=O)C[C@@H]1C[C@@]2(C(=O)OCC)CCCC=C2N(Cc2ccc3c(c2)OCO3)C1=O	nt	nt	nt	i
O=C(O)COc1ccccc1C(Nc1cccnc1)c1cc(Cl)c2cccnc2c1O (centres undefined)	nt	nt	nt	i
Cc1ccc(CS(=O)(=O)CC(C)(O)c2ccccc2)cc1 (centres undefined)	i	i	i	i
O=C(CCc1nnc2n(Cc3ccc(F)cc3)c(=O)c3ccccc3n12)N1CCN(c2ccccn2)CC1	i	i	i	i
CC1Cc2cc(/C(O)=C3/C(=O)C(=O)N(CCCn4ccnc4)C3c3ccncc3)ccc2O1 (centres undefined)	i	i	i	i
O=C(c1ccc(OCCN2CCCCC2)cc1)c1c(-c2ccc(O)cc2)sc2cc(O)ccc12	i	16.3!	i	i
CC(C)(C)OC(=O)NCCCC[C@H](NC(=O)c1[nH]cnc1C(=O)N[C@@H](Cc1ccccc1)C(=O)OC(C)(C)C)C(=O)OC(C)(C)C	i	15.2	i	i
Brc1cccc(-c2nc3ccc(Br)cn3c2Cc2ccccc2)c1	nt	nt	nt	i
c1cncc(N=c2scc(-c3cccc4ccccc34)n2CCCn2ccnc2)c1	i	15.8	i	i
O=S(=O)(Nc1ccc(S(=O)(=O)N2CCCC2)cc1)c1ccc(F)cc1F	nt	nt	nt	i
SMILES	NR2E3 ag-1	PP1 inh	PP5 inh	NR2E3 ag-2
CCCCNC(=O)CSc1nc2c(sc(=S)n2-c2cc(Cl)ccc2OC)c(=O)[nH]1	i	i	i	i
O=C(C1CCN(S(=O)(=O)c2ccc(Br)s2)CC1)N1CCCCC1	i	i	i	i
COc1ccc(CCn2c(O)cc3nn(-c4nc5ccccc5s4)c(=O)c-3c2C)cc1	i	17.3	i	i
O=C(O)CCc1ccc(-c2ccc(Cl)cc2)o1	i	i	i	i
O=C1/C(=C/c2ccc(N3CCOCC3)o2)SC(=Nc2ccccc2)N1CCc1c[nH]c2ccccc12	i	34.4	i	i
Cc1ccc(/C(O)=C2/C(=O)C(=O)N(c3ccccn3)C2c2ccc([N+](=O)[O-])cc2)cc1 (centres undefined)	i	15.7	i	i
N/C(=N\N=C/c1ccc(F)cc1)N/N=C\c1ccc(F)cc1	i	16.4	i	i
O=C1CC(c2ccco2)Cc2nc(Nc3nc(-c4ccccc4)c4ccccc4n3)ncc21 (centres undefined)	i	26.2	i	i
O=C(NC1CCN(S(=O)(=O)c2cccc([N+](=O)[O-])c2)CC1)C1CCCCC1	i	16.0	i	i
C[C@@H]1CN([C@@H](C)CO)C(=O)c2cc(-c3cccnc3)cnc2O[C@H]1CN(C)C(=O)c1cccc(F)c1	nt	nt	nt	i
CCc1nnc(NC(=O)COC(=O)c2cc(OC)cc(OC)c2)s1	nt	nt	nt	i
CCOc1ccc(-n2c(SCC(=O)Nc3ccc(CC)cc3)nc3n[nH]c(C)c3c2=N)cc1	i	16.3	i	i
